Shown are actives, neighbours in structure and some others; about 6.4% of the full set was active somewhere.
Ecoli tolC = blocks growth of E. coli BW25113 tolC mutant; OD615; 65,000 tested, 2.2% active; growth inhibition, % at 10 µM (by protocol);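 active means growth inhibition at or above a cutoff equal to the mean over every tested compound plus 3 SD, cut at about 60% in these data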;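 further: growth measured after 20 h incubation at 37 °C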
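Test system: tolC-deleted E. coli BW25113 | Medium: LB with kanamycin 50 µg/mL | Compound dosing: Single concentration, 10 µM final per compound | Schedule: 37 °C, 20 h exposure | Measured by: OD at 615 nm | Evaluation: Percent growth inhibition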
H69AR inhibit = blocks growth of human H69AR lung tumor cells; H69AR lung tumor viability, ATP luminescence, 72 h; stronger effect = lower value; viability, % at 10 µM; 85,000 tested, 6% active;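 active means viability at or below 40%; inactive means viability above 40%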;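 further: multidrug resistant small cell line overexpressing MRP-1 efflux transporter; 100% = mean luminescence of untreated control wells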
E coli WT exp = E. coli BW25113 growth inhibition, expanded screen | OD600 absorbance | growth inhibition, % at 100 µM | 98,000 tested, 0.15% active;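 active means growth inhibition above about 50% at one test dose, limit read from the data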;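 further: growth measured after 20 h incubation at 37 °C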
HUVEC inhibit = inhibitors of human endothelial cell proliferation; viability, % at 10 µM (by protocol); 86,000 tested, 1.1% active; HUVEC proliferation, CellTiter-Glo luminescence, 72 h; stronger effect = lower value;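 active means viability at or below 30%; inactive means viability above 30%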;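 further: 100% = median luminescence of DMSO-only cell control wells on each plate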
Jurkat tox 60K = cytotoxicity toward Jurkat cells. Jurkat E6.1 viability, ATP luminescence, 48 h. inhibition, % at 4 µM. 56,000 tested, 1.2% active;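 active means inhibition above the mean inhibition of all tested compounds plus 3 SD, cut at about 28% in these data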
Fibroblast inh = blocks proliferation of human lung fibroblasts | AID 719 | 85,000 tested, 1.1% active | LL 47 human lung fibroblast viability, ATP luminescence; stronger effect = lower value | viability, % at 10 µM;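 active means viability at or below 50% in the single dose screen; inactive means viability above 50%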;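 further: compound exposure lasted 72 h before the ATP readout; 100% = median luminescence of untreated cell-only wells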
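material = human LL 47 lung fibroblast cells | dosing = compounds added from tenfold dosing solution, 0.1% DMSO final | timing = overnight cell rest, 72 h compound treatment at 37 °C | measured by = CellTiter-Glo luminescence measuring cellular ATP | evaluation = % viability versus median cells-only luminescence | control set = cell-only wells, no compound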
Active calls of the source: *; . = no result given.

SMILES	Ecoli tolC	H69AR inhibit	E coli WT exp	HUVEC inhibit	Jurkat tox 60K	Fibroblast inh
CC1(C)CC(=O)CC(=Nc2ccc(C(=O)O)cc2)C1	-26	98	-4	96	-4	108
Cc1ccc(C(C(=O)NC2CCCCC2)N(Cc2ccco2)C(=O)C2COc3ccccc3O2)o1 (configuration not stated)	.	98	-4	110	.	102
Cn1nc(CC(=O)NCc2cccc3ccccc23)c2ccccc2c1=O	.	34*	0	99	.	97
CC(C)(C)OC(=O)N1CC=C2C(C#N)=C(N)C(C#N)(C#N)C(c3cccs3)C2C1 (configuration not stated)	32	23*	6	77	.	90
O=C(NNC(=O)c1ccc(SCC2CCCO2)c([N+](=O)[O-])c1)c1ccc(Cl)c([N+](=O)[O-])c1 (configuration not stated)	.	6.1*	-1	64	.	63
COc1ccccc1NC(=O)Nc1c(C)n(C)n(-c2ccccc2)c1=O	-10	32*	1	94	-8	102
CCCCCCCCC/C(=N\O)c1ccccn1	.	80	29	5.4*	.	36*
O=C(Nc1ccc2nn(-c3ccccc3)nc2c1)c1ccc2c(c1)OCCO2	27	58	-8	49	3	.
O=C1C=C(Nc2ccc(O)cc2)CC(c2ccco2)C1 (configuration not stated)	.	26*	.	64	.	80
CCOc1ccc(NC(=O)CSCc2cnn(-c3ccccc3)c2-n2cccc2)cc1	.	86	-17	108	.	104
COCCN(C(=O)C1CC1)c1nnc(-c2cccc(C)c2)s1	3	92	-8	111	-2	99
CCOC(=O)N1CCC(n2c(SCC(=O)N3CCC(C)CC3)nc3ccccc3c2=O)CC1	.	30*	1	88	.	105
Clc1ccc(-n2ncc3c(NCC4CCCO4)ncnc32)cc1 (configuration not stated)	14	20*	1	61	8	93
Cc1ccc(S(=O)(=O)N(CC(O)CN2C(=O)NC(C)(C)C2=O)c2ccccc2)cc1 (configuration not stated)	.	96	4	108	.	101
O=C1NC(c2cccs2)Nc2ccccc21 (configuration not stated)	6	61	13	100	.	100
CCCCCC(=O)Nc1nc2ccccc2[nH]1	.	31*	.	86	.	84
CCOC(=O)c1ccc(NC(=O)CSc2nnc(-c3cccs3)n2CC)cc1	1	91	-6	75	3	92
COc1ccc(Cn2c(CCC(=O)Nc3ccccc3)nc3cccnc32)cc1	.	89	-5	75	.	95
O=C(O)c1cc(Cl)c2ccccc2c1O	66*	86	13	67	9	98
O=S(=O)(CC(CN1CCCC1)N1CCCC1)c1ccc2ccccc2c1 (configuration not stated)	-15	1.9*	.	18*	8	3.5*
COc1ccc2nc(NC(=O)c3ccoc3C)sc2c1	-13	23*	-11	46	20	53
CCN(c1ccccc1)S(=O)(=O)c1ccc(Oc2ccc(-n3ccnc3)cc2)nc1	26	64	-6	75	13	49*
O=C(CN1CCN(Cc2ccccc2F)C1=O)NCc1ccco1	.	96	5	96	.	93
COc1cccc(/C=N/n2c(N)c(S(=O)(=O)c3cccs3)c3nc4ccccc4nc32)c1	.	.	-4	.	.	.
COc1ccc(CCC(C)Nc2ccc(F)cc2)cc1 (configuration not stated)	.	.	-3	.	.	.
SMILES	Ecoli tolC	H69AR inhibit	E coli WT exp	HUVEC inhibit	Jurkat tox 60K	Fibroblast inh
COc1ccc(CC(=O)Nc2cc(C)c3c(=O)oc4ccccc4c3n2)cc1	1	22*	.	69	-2	64
O=C(CSc1ncc(-c2ccc(F)cc2)[nH]1)Nc1cccc(O)c1	24	80	11	87	-3	104
Cc1nn(CC(O)Cn2cnc3c2c(=O)n(C)c(=O)n3C)c(C)c1Br (configuration not stated)	-4	.	0	.	4	.
Cc1cc(C(=O)CSc2nc3ccccc3c(=O)n2C)c(C)n1Cc1ccc2c(c1)OCO2	2	25*	-4	24*	5	81
CCOC(=O)Cn1c(=O)c2c(nc(Br)n2Cc2ccc(Cl)cc2)n(C)c1=O	-7	85	.	92	-6	87
COc1ccc(C(=O)OCC(=O)c2ccccc2)cc1S(=O)(=O)N1CCOCC1	.	102	-11	110	.	105
O=C(CN1CCOCC1)Nc1ccc(OCc2ccccc2)cc1	8	6.9*	1	86	.	102
CCOc1ccc(C2=NNC(c3cccs3)=Nc3ccc(OC)cc32)cc1OCC	.	38*	.	71	.	83
CCCn1c(CNc2ccc(Br)cc2)nc2ccccc21	100*	97	-3	98	16	88
Cc1nc2ccc(C(C(F)(F)F)(C(F)(F)F)C(F)(F)F)cc2[nH]1	100*	94	3	79	-3	78
Cn1c(=O)c2c(nc(SCCCO)n2Cc2ccccc2Cl)n(C)c1=O	3	.	6	.	1	.
CN(C)C(=O)N1CCN(C(=O)N2CCOCC2)CC1	.	86	.	98	.	100
Cc1ccc(-c2cc(C(=O)N/N=C\c3cnn(C)c3C)c3ccccc3n2)cc1C	.	.	2	.	.	.
Cc1nc(N2CCN(Cc3nc4ccccc4[nH]3)CC2)c2oc3ccccc3c2n1	16	36*	-5	72	.	88
CCOc1cc(/C=N/N=C(/N)c2nonc2N)cc(Br)c1OCc1ccc(Cl)cc1	.	18*	-14	22*	.	29*
Cc1c(NC(=O)C2CCCNC2=O)c(=O)n(-c2ccccc2)n1C (configuration not stated)	.	39*	0	94	-2	.
CCCc1ccc(Oc2c(-c3ccc(O)c(C)c3O)n[nH]c2C)cc1	48	21*	10	24*	13	96
O=C(Nc1nc2ccc(S(=O)(=O)N3CCCCC3)cc2s1)C1CCCO1 (configuration not stated)	6	100	12	78	1	98
CCOc1ccc(C(=O)/C=C/c2cn(CN3CCN(C)CC3)c3ccccc23)cc1	.	84	0	74	.	107
N#Cc1ccccc1NC(=O)c1ccccc1OCC(=O)Nc1ccc2c(c1)oc1ccccc12	15	3.9*	.	60	5	90
Cc1nc2ccc(S(=O)(=O)c3ccc4nc(C)[nH]c4c3)cc2[nH]1	.	.	8	.	.	.
COc1ccc2ccccc2c1CN1CCN(C)CC1	-11	99	3	89	-4	96
COc1ccc(N2C(=O)C3CCCN3C2c2ccccc2Cl)cc1 (configuration not stated)	-3	81	1	112	1	97
COC(=O)CSc1nc2ccc(NC(=O)CSc3nnnn3Cc3ccccc3)cc2s1	7	90	-9	56	1	31*
Cc1ccc(C(=O)CN2/C(=C(\O)c3ccccc3)C(=O)c3ccccc3S2(=O)=O)c(C)c1	.	24*	15	78	.	91
